# High-throughput results deposited in PubChem BioAssay by several laboratories.
# The list is not random: actives were taken first. Their share in the collection is about 1.9%.
# LANA-H2B inh – blocks KSHV LANA binding to histone H2A/H2B | Q9QR71 | cell-free LANA-H2A/H2B peptide, fluorescence polarization | inhibition, % (test concentration not listed) | actives 0.6% (n = 320,000) | AID 2629; in the data active means inhibition mostly above about 10%, no sharp cut-off; inactive means mostly below about 6.7%
# RanGTP-Impb inh – inhibitors of RanGTP-importin-beta interaction, primary screen, biochemical, FRET, CFP-Ran, YFP-importin-beta, homogeneous | cell-free CFP-Ran/YFP-importin-beta FRET ratio | inhibition, % (test concentration not listed) | actives 1.1% (n = 300,000);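 active means more than half of the replicate wells show a fall in the fluorescence ratio signal beyond about 16%, limit read from the data, passing the limit was not always enough; inconclusive means exactly half of the replicate wells pass the set limit; inactive means fewer than half of replicates pass the limit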;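 further: 0% = DMSO wells and 100% = Ran loaded with GDP instead of GTP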
# Runt-SMMHC FRET – blocks binding of human RUNX1 Runt domain to CBFb-SMMHC; Cerulean-Runt/Venus-CBFb-SMMHC FRET ratio 530/480, 1 h; inhibition, % at 20 µM; actives 0.74% (n = 220,000);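 active means mean inhibition across duplicate retests at 20 µM reaching about 50%, limit read from the data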;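 further: 0% = DMSO wells and 100% = wells with excess untagged CBFb-SMMHC; inhibitors lower the FRET ratio by blocking Runt binding to CBFb-SMMHC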
# CaV13 FRET inh – Primary screen for inhibitors of IQ motif and Ca2+-dependent inactivation inhibitor domain binding in CACNA1D, Förster resonance energy transfer in living cells, …. inhibition, % at 12.3 µM. HEK cells, CFP/YFP FRET ICDI-IQ, plate reader, 10 min; percent FRET-ratio fall versus neutral wells. AID 743397. actives 0.098% (n = 340,000);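 active means mean replicate inhibition of at least 30% and at least 1% of replicates passing that level; inconclusive means only one of the two criteria is met; inactive means neither criterion is met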;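 further: 0% = median of the neutral control wells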
# HDAC3 inh – inhibitors of human histone deacetylase 3; inhibition, % at 8.3 µM; AID 2718; recombinant HDAC3, fluorogenic peptide/trypsin coupled, fluorescence; O15379; actives 0.15% (n = 320,000); in the data active means inhibition above about 26%, passing the limit was not always enough; inconclusive means no clear call, values can overlap the other calls
# Runt-CBFb FRET – Runt domain-CBFb interaction inhibition; Q01196+Q13951; Cerulean-Runt/Venus-CBFb FRET ratio 530/480, 1 h; inhibition, % at 20 µM; actives 0.46% (n = 220,000); AID 1496;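 active means inhibition over about 50% at 20 µM in the single-dose screen, limit read from the data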;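 further: 0% = DMSO wells and 100% = excess unlabeled CBFb competitor control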
#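 Measured by: fluorescence energy transfer, 422 nm excitation, 530/480 nm emission; test system: Cerulean-tagged RUNX1 Runt domain (FRET donor) fusion protein; buffer or medium: Tris pH 7.5 buffer with BSA; compound: one dose, 20 µM compound, 1% DMSO; times: two 1 h room-temperature incubations shielded from light; benchmarks: unlabeled CBFb 5 µM, positive control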
# * = called active by the depositor; i = inactive; ? = inconclusive; / = not tested or not shown.
SMILES,LANA-H2B inh,RanGTP-Impb inh,Runt-SMMHC FRET,CaV13 FRET inh,HDAC3 inh,Runt-CBFb FRET
CC1=C(C(=O)OCC2CCCO2)C(c2ccc(C)cc2)C2=C(CC(C)(C)CC2=O)N1 (stereo not given),-2,5,56*,15,-8,20
COc1ccc(CCNC2=C(Cl)C(=O)N(CCc3ccccc3)C2=O)cc1OC,3,-1,55*,-10,9,-2
Nc1ccc(-c2cnc3ccccc3n2)cc1,-6,3,/,-67,1,/
O=C(NCc1cccnc1)c1sc2ccccc2c1Cl,-3,1,-3,-9,7,-1
CCC(C(=O)O)P(=O)(c1ccc(Cl)cc1)c1ccc(Cl)cc1 (stereo not given),13*,?,-6,0,-19,2
COC(=O)Cn1c(CCS(=O)(=O)c2ccc(C)cc2)nc2ccccc21,1,-5,-1,-5,-3,2
Cc1ccc(NC(=O)COc2ccc(Br)cc2C)cc1,/,-2,-1,-3,/,-3
CCCCNc1nc2sc3c(c2c(=O)n1-c1cccc(Cl)c1)CCN(C)C3,-3,30*,126*,-4,-9,49
COc1ccc(C(=O)Nc2ccc(S(=O)(=O)Nc3nccc(C)n3)cc2)cc1,2,-1,/,-4,-1,/
CCOc1ccccc1OCCNC1CCCC1,145*,-1,3,-5,-3,-2
COc1ccc(Nc2nc(N3CCCCC3)c3ccccc3n2)cc1,-9,8,-4,/,5,-2
CC1(C)Cc2c(sc3nc(C4CC4)n(N)c(=O)c23)CO1,-4,2,1,-5,-3,98*
CCOc1ccc(-n2c(Cc3cc(=O)[nH]c(=O)[nH]3)nnc2SCc2cccnc2)cc1,-3,2,-1,-14,14,0
COc1ccccc1C1CN(c2ccc(F)cc2F)N=C1c1cccs1 (stereo not given),-5,-10,83*,/,1,16
CCc1cc(C(c2ccncc2)N2CCN(C)CC2)c(NC(=O)c2ccccc2)s1 (stereo not given),-1,?,-2,-5,1,1
CCCNC(=O)c1c(N)n(-c2cc(OC)cc(OC)c2)c2nc3ccccc3nc12,3,58*,109*,-1,2,33
O=C1OCCN1C(=O)[C@H]1[C@H](c2ccc(F)cc2)C(c2cccc(Cl)c2)=NN1c1ccc(Br)cc1,/,/,/,-8,/,/
COc1ccc(NC(=O)C2OC3OC(C)(C)OC3C3OC(C)(C)OC23)cc1 (stereo not given),27*,2,0,-4,0,2
CCN1CCc2c(sc(NC(=O)c3ccc4ccccc4c3)c2C(N)=O)C1,-4,/,/,-8,-2,/
COCCNC(=S)N1CCN(c2nc(-c3ccc(F)cc3)cs2)CC1,18*,2,/,-22,3,/
Cc1ccc2c(Cl)c(C)c(N3CCCCC3)nc2n1,2,4,1,-10,3,-8
O=C1CC(/C=C/c2ccccn2)=Nc2ccccc2N1,-4,-2,-6,-17,3,-3
Cc1nc(CCNC(=O)Cc2ccc(Cl)cc2)cs1,3,-3,0,39*,-5,0
N#CC1=C(N)SC(N)=C(C#N)C1CCC1CCCCC1,-15,51*,35,/,7,22
N#CC1(C#N)C(c2ccccc2)OC23CCCCCC2C1(C#N)C(=N)O3 (stereo not given),-2,?,80*,-5,-1,40
O=C(COC(=O)Cc1ccccc1F)Nc1ccc2c(c1)OCCO2,-3,2,1,-5,-4,1
Cc1cc(NC(=O)C2CCN(S(=O)(=O)Cc3ccccc3)CC2)ccc1-n1cnnn1,43*,?,-2,-4,-2,1
O=C(COC(=O)CCc1nc2ccccc2c(=O)[nH]1)Nc1c(Cl)cccc1C(F)(F)F,-36,/,/,-7,14,/
